Consider 10 compounds from ChEMBL document CHEMBL2384943, “New Peptide-based antimicrobials for tackling drug resistance in bacteria: single-cell fluorescence imaging” (ACS Med Chem Lett, 2013).

In data set [1] the test system is Klebsiella aerogenes. The data set is described as follows: Antibacterial activity against tolC-deficient Enterobacter aerogenes EA298 assessed as growth inhibition after 18 hrs by two-fold serial dilution method. It counts as functional. Conditions: EA298, 18 h; call rule not given here. An outline of the steps: (§1)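 Strains were routinely grown at 37 °C in LB broth or on LB agar, with kanamycin 50 μg·mL–1 added for AG100A and EA298 (EA298 is the tolC derivative of clinical MDR isolate EA289). MICs were read in Mueller Hinton broth with 2-fold serial dilutions, using an inoculum of 2 × 10^5 cfu per 200 μL, scored after 18 h at 37 °C. Ciprofloxacin and fleroxacin served as reference antibiotics.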

Data set [2] deals with Klebsiella aerogenes. The data set is described as follows: Antibacterial activity against multidrug-resistant Enterobacter aerogenes EA289 overexpressing AcrAB-tolC assessed as growth inhibition after 18 hrs by two-fold serial dilution method. The format is functional. Particulars: EA289, 18 h. An outline of the steps:
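Inoculum 2 × 10^5 cfu in Mueller Hinton broth with 2-fold serial compound dilutions. MIC was scored after 18 h at 37 °C. Ciprofloxacin and fleroxacin served as internal reference antibiotics. Strains were routinely grown at 37 °C in LB.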

Data set [3] relates to Escherichia coli. The data set is described as follows: Antibacterial activity against acrAB-deficient Escherichia coli AG100A assessed as growth inhibition after 18 hrs by two-fold serial dilution method. The format is functional. The method, boiled down: as §1
The test system of data set [4] is Escherichia coli. The experiment in a line: Antibacterial activity against wild type Escherichia coli AG100 assessed as growth inhibition after 18 hrs by two-fold serial dilution method. It counts as functional. Particulars: AG100, 18 h. The method, boiled down: as §1
In data set [5] the test system is Klebsiella aerogenes. The experiment in a line: Drug uptake in multidrug-resistant Enterobacter aerogenes EA289 overexpressing AcrAB-tolC at 123 uM after 15 to 60 mins by DUV microspectrofluorimetric analysis. It counts as ADME, organism-based. Particulars: in vivo.

Molecules are shown by their SMILES. Values after ≈ are worked out from the molar mass of the structure shown. *1 amine or outer side, *2 acyl side, *3 side chain or, on linkers, in order; H or OH if unused. Where a SMILES comes first, the peptide text is derived from it. The star is where a group is joined. X1 = c1ccc(CN(Cc2ccccc2)Cc2cccc(N*)c2)cc1; X2 = c1ccc(CN(Cc2ccccn2)Cc2cccc(N*)n2)nc1; Glutaryl = O=C(CCCC(=O)[*:2])[*:1]; OBn = c1ccc(CO*)cc1

As for `CC(=O)N[C@@H](CCCNC(=N)N)C(=O)N[C@@H](Cc1c[nH]c2ccccc12)C(=O)N[C@@H](CCCNC(=N)N)C(=O)N[C@@H](Cc1c[nH]c2ccccc12)C(=O)OCc1ccccc1` (Ac-RWRW-OBn), the MIC with Klebsiella aerogenes [1] was 64 µM (≈ 53.4 µg/mL); in the data set with Klebsiella aerogenes [2], over 128 µM; in the data set with Escherichia coli [3], 16 µM (≈ 13.4 µg/mL); with Escherichia coli [4] it was 64 µM (≈ 53.4 µg/mL).

With `O=C(O)c1cn(C2CC2)c2cc(N3CCNCC3)c(F)cc2c1=O` [CIPROFLOXACIN], the MIC stood at 8 µM (≈ 2.65 µg/mL) in the data set with Klebsiella aerogenes [1], 64 µM (≈ 21.2 µg/mL) in the data set on Klebsiella aerogenes [2], 0.03 µM (≈ 0.00994 µg/mL) in the data set on Escherichia coli [3] and 0.125 µM (≈ 0.0414 µg/mL) in the data set with Escherichia coli [4].

For the compound `N=C(N)NCCC[C@H](NC(=O)CCCC(=O)Nc1cccc(CN(Cc2ccccn2)Cc2ccccn2)n1)C(=O)N[C@@H](Cc1c[nH]c2ccccc12)C(=O)N[C@@H](CCCNC(=N)N)C(=O)N[C@@H](Cc1c[nH]c2ccccc12)C(=O)N[C@@H](CCCNC(=N)N)C(=O)N[C@@H](Cc1c[nH]c2ccccc12)C(=O)OCc1ccccc1` ({X2-Glutaryl}-RWRWRW-OBn), the MIC in the data set with Klebsiella aerogenes [1] was determined as 8 µM (≈ 12.3 µg/mL); with Klebsiella aerogenes [2] it was 16 µM (≈ 24.6 µg/mL); in the data set with Escherichia coli [3], 8 µM (≈ 12.3 µg/mL); with Escherichia coli [4], 8 µM (≈ 12.3 µg/mL).

`N=C(N)NCCC[C@H](NC(=O)CCCC(=O)Nc1cccc(CN(Cc2ccccc2)Cc2ccccc2)c1)C(=O)N[C@@H](Cc1c[nH]c2ccccc12)C(=O)N[C@@H](CCCNC(=N)N)C(=O)N[C@@H](Cc1c[nH]c2ccccc12)C(=O)OCc1ccccc1` ({X1-Glutaryl}-RWRW-OBn): the MIC in the data set with Klebsiella aerogenes [1], in the data set with Klebsiella aerogenes [2], in the data set with Escherichia coli [3] and with Escherichia coli [4] was 64 µM (≈ 76.3 µg/mL) throughout.

`CCCCC[C@H](CC(=O)NO)C(=O)N[C@H](C(=O)N1CCC[C@H]1CO)C(C)C` [ACTINONIN]: the MIC is 32 µM (≈ 12.3 µg/mL) with Klebsiella aerogenes [1], over 128 µM in the data set on Klebsiella aerogenes [2], 2 µM (≈ 0.771 µg/mL) in the data set on Escherichia coli [3] and over 128 µM in the data set with Escherichia coli [4].

Regarding `CN(C)c1cccc2c(S(=O)(=O)NCCCC[C@@H](NC(=O)CCCC(=O)Nc3cccc(CN(Cc4ccccc4)Cc4ccccc4)c3)C(=O)N[C@@H](CCCNC(=N)N)C(=O)N[C@@H](Cc3c[nH]c4ccccc34)C(=O)N[C@@H](CCCNC(=N)N)C(=O)N[C@@H](Cc3c[nH]c4ccccc34)C(=O)OCc3ccccc3)cccc12`, the Drug uptake entry with Klebsiella aerogenes [5] is given as “Active”.

As to `CN1CCN(c2c(F)cc3c(=O)c(C(=O)O)cn(CCF)c3c2F)CC1` [FLEROXACIN], the MIC in the data set on Klebsiella aerogenes [1] was 16 µM (≈ 5.91 µg/mL); in the data set on Klebsiella aerogenes [2], over 128 µM; in the data set on Escherichia coli [3], 0.125 µM (≈ 0.0462 µg/mL); in the data set with Escherichia coli [4], 0.5 µM (≈ 0.185 µg/mL).

For `N=C(N)NCCC[C@H](NC(=O)[C@H](Cc1c[nH]c2ccccc12)NC(=O)CCCC(=O)Nc1cccc(CN(Cc2ccccn2)Cc2ccccn2)n1)C(=O)N[C@@H](Cc1c[nH]c2ccccc12)C(=O)N[C@@H](CCCNC(=N)N)C(=O)OCc1ccccc1` ({X2-Glutaryl}-WRWR-OBn), the MIC turned out to be 4 µM (≈ 4.78 µg/mL) in the data set on Klebsiella aerogenes [1], 8 µM (≈ 9.56 µg/mL) with Klebsiella aerogenes [2], 8 µM (≈ 9.56 µg/mL) in the data set on Escherichia coli [3] and 16 µM (≈ 19.1 µg/mL) in the data set on Escherichia coli [4].

Consider `N=C(N)NCCC[C@H](NC(=O)CCCC(=O)Nc1cccc(CN(Cc2ccccn2)Cc2ccccn2)n1)C(=O)N[C@@H](Cc1c[nH]c2ccccc12)C(=O)N[C@@H](CCCNC(=N)N)C(=O)N[C@@H](Cc1c[nH]c2ccccc12)C(=O)OCc1ccccc1` ({X2-Glutaryl}-RWRW-OBn), for which the MIC in the data set on Klebsiella aerogenes [1] worked out at 8 µM (≈ 9.56 µg/mL); in the data set on Klebsiella aerogenes [2], 16 µM (≈ 19.1 µg/mL); in the data set with Escherichia coli [3], 8 µM (≈ 9.56 µg/mL); in the data set on Escherichia coli [4], 32 µM (≈ 38.2 µg/mL).

As to `N=C(N)NCCC[C@H](NC(=O)[C@H](Cc1c[nH]c2ccccc12)NC(=O)CCCC(=O)Nc1cccc(CN(Cc2ccccn2)Cc2ccccn2)n1)C(=O)N[C@@H](Cc1c[nH]c2ccccc12)C(=O)N[C@@H](CCCNC(=N)N)C(=O)N[C@@H](Cc1c[nH]c2ccccc12)C(=O)N[C@@H](CCCNC(=N)N)C(=O)OCc1ccccc1` ({X2-Glutaryl}-WRWRWR-OBn), the MIC in the data set on Klebsiella aerogenes [1] is 8 µM (≈ 12.3 µg/mL); in the data set on Klebsiella aerogenes [2], 16 µM (≈ 24.6 µg/mL); in the data set on Escherichia coli [3] it was 8 µM (≈ 12.3 µg/mL); in the data set with Escherichia coli [4], 8 µM (≈ 12.3 µg/mL).

The term MIC denotes the least concentration at which growth counts as inhibited.
